In ChEMBL document CHEMBL1141042, “Correlation of cytotoxic activity of betulinines and their hydroxy analogues” (Bioorg Med Chem Lett, 2005):

Legend:
Assay type in all cases: functional, cell-based
PC-3 = experiment: Concentration required to kill 50 % of human prostate cancer PC3 cells
Outline: (§1)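 MTT assay. Cells at 2500–30,000/well were preincubated 24 h at 37 C, 5% CO2. Fourfold dilutions of compound in 10% DMSO were added, in duplicate, and exposure ran 72 h at 37 C. MTT was then added for 1–4 h, formazan was dissolved in 10% SDS (pH 5.5) overnight, and OD was read at 540 nm. Survival was calculated versus control wells, with IC50 from dose–response curves.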

HT-29 = experiment: Concentration required to kill 50 % of human colon cancer cell line HT-29; outline: as §1
CCRF-CEM = experiment: Concentration required to kill 50 % of human T-lymphoblastic leukemia cell line (CEM); outline: as §1
K562 [1] = experiment: Concentration required to kill 50 % of human chronic myelogenous leukemia cell line K562; outline: as §1
K562 [2] = experiment: Concentration required to kill 50 % of human paclitaxel-resistant subline of K562 cells (K-562-Tax); outline: as §1
SK-MEL-2 = experiment: Concentration required to kill 50 % of human melanoma SK-MEL2 cells; outline: as §1
[3] = Homo sapiens, PC-3, read-out: IC50
[4] = Homo sapiens, HT-29, read-out: IC50
[5] = Homo sapiens, CCRF-CEM, read-out: IC50
[6] = Homo sapiens, K562, read-out: IC50
[7] = Homo sapiens, SK-MEL-2, read-out: IC50

SMILES	IC50 (PC-3; [3])	IC50 (HT-29; [4])	IC50 (CCRF-CEM; [5])	IC50 (K562 [1]; [6])	IC50 (K562 [2]; [6])	IC50 (SK-MEL-2; sk-mel-2)	IC50 (SK-MEL-2; [7])	IC50 (PC-3; pc-3)	IC50 (HT-29; ht-29)	IC50 (CCRF-CEM; ccrf-cem)	IC50 (K562 [2]; k562)	IC50 (K562 [1]; k562)
CC(C)C1=C2C3CCC4[C@@]5(C)CC[C@H](O)C(C)(C)C5CC[C@@]4(C)[C@]3(C)CC[C@@]2(C(=O)OCc2ccccc2)CC1=O (some centres not stated)	37 µM	21 µM	26 µM	27 µM	28 µM	156 uM l-1						
COC(=O)[C@@]12CC[C@]3(C)C(CCC4[C@@]5(C)CC[C@H](OC(C)=O)C(C)(C)C5CC[C@]43C)C1=C(C(C)C)C(=O)C2=O (some centres not stated)	34 µM	33 µM	16 µM	29 µM	36 µM		87 µM					
CC(=O)O[C@H]1CC[C@@]2(C)C(CC[C@]3(C)C2CCC2C4=C(C(C)C)C(=O)C[C@]4(CO)CC[C@]23C)C1(C)C (some centres not stated)	39 µM	33 µM	28 µM	37 µM	35 µM		84 µM					
CCOC(=O)[C@@]12CC[C@]3(C)C(CCC4[C@@]5(C)CC[C@H](OC(C)=O)C(C)(C)C5CC[C@]43C)C1=C(C(C)C)C(=O)C2 (some centres not stated)				59 µM		216 uM l-1		244 uM l-1	224 uM l-1	102 uM l-1	206 uM l-1	
CC(C)C1=C2C3CCC4[C@@]5(C)CC[C@H](O)C(C)(C)C5CC[C@@]4(C)[C@]3(C)CC[C@@]2(C(=O)O)CC1=O (some centres not stated)	40 µM	33 µM	29 µM	30 µM	34 µM	160 uM l-1						
COC(=O)[C@@]12CC[C@]3(C)C(CCC4[C@@]5(C)CC[C@H](O)C(C)(C)C5CC[C@]43C)C1=C(C(C)C)C(=O)C2 (some centres not stated)	38 µM	38 µM	26 µM	38 µM	36 µM		80 µM					
CC(=O)OC[C@@]1(C(=O)O)CC[C@]2(C)C(CCC3[C@@]4(C)CC[C@H](OC(=O)CCl)C(C)(C)C4CC[C@]32C)C1=O (some centres not stated)	2.3 µM	3.6 µM	1 µM	0.2 µM	0.4 µM		1.3 µM					
C=C1CC[C@]2(C)C(CCC3[C@@]4(C)CC[C@H](OC(C)=O)C(C)(C)C4CC[C@]32C)C1=O (some centres not stated)				0.4 µM	1.1 µM		2.1 µM	143 uM l-1	129 uM l-1	> 250 uM l-1		
CC(=O)OC[C@@]12CC[C@]3(C)C(CCC4[C@@]5(C)CC[C@H](OC(=O)CCl)C(C)(C)C5CC[C@]43C)C1=C(C(C)C)C(=O)OC2=O (some centres not stated)						121 uM l-1		250 uM l-1	216 uM l-1	162 uM l-1	220 uM l-1	181 uM l-1
CC(C)C1=C2C3CCC4[C@@]5(C)CC[C@H](O)C(C)(C)C5CC[C@@]4(C)[C@]3(C)CC[C@@]2(CO)CC1=O (some centres not stated)						> 250 uM l-1		> 250 uM l-1	> 250 uM l-1	> 250 uM l-1	> 250 uM l-1	> 250 uM l-1
CC(=O)OC[C@@]12CC[C@]3(C)C(CCC4[C@@]5(C)CC[C@H](OC(=O)CCl)C(C)(C)C5CC[C@]43C)C1=C(C(C)C)C(=O)C2 (some centres not stated)			44 µM		97 µM	229 uM l-1		242 uM l-1	110 uM l-1			110 uM l-1
CC(=O)O[C@H]1CC[C@@]2(C)C(CC[C@]3(C)C2CCC2C4=C(C(C)C)C(=O)C[C@]4(C(=O)OCc4ccccc4)CC[C@]23C)C1(C)C (some centres not stated)						250 uM l-1		250 uM l-1	250 uM l-1	250 uM l-1	250 uM l-1	245 uM l-1
CCOC(=O)[C@@]12CC[C@]3(C)C(CCC4[C@@]5(C)CC[C@H](OC(C)=O)C(C)(C)C5CC[C@]43C)C1=C(C(C)C)C(=O)C2=O (some centres not stated)	87 µM	93 µM	38 µM	59 µM		148 uM l-1					130 uM l-1	
CC(=O)OC[C@@]12CC[C@]3(C)C(CCC4[C@@]5(C)CC[C@H](OC(C)=O)C(C)(C)C5CC[C@]43C)C1=C(C(C)C)C(=O)C2 (some centres not stated)						> 250 uM l-1		> 250 uM l-1	> 250 uM l-1	> 250 uM l-1	> 250 uM l-1	> 250 uM l-1
CC(=O)OC[C@@]12CC[C@]3(C)C(CCC4[C@@]5(C)CC[C@H](OC(=O)CCl)C(C)(C)C5CC[C@]43C)C1=C(C(C)C)C(=O)C2=O (some centres not stated)						170 uM l-1		208 uM l-1	> 250 uM l-1	242 uM l-1	> 250 uM l-1	231 uM l-1
CCOC(=O)[C@@]12CC[C@]3(C)C(CCC4[C@@]5(C)CC[C@H](O)C(C)(C)C5CC[C@]43C)C1=C(C(C)C)C(=O)C2 (some centres not stated)	33 µM	13 µM	18 µM	17 µM	19 µM		80 µM					
COC(=O)[C@@]12CC[C@]3(C)C(CCC4[C@@]5(C)CC[C@H](O)C(C)(C)C5CC[C@]43C)C1=C(C(C)C)C(=O)C2=O (some centres not stated)	72 µM	54 µM	44 µM	35 µM	46 µM	138 uM l-1						
COC(=O)[C@@]12CC[C@]3(C)C(CCC4[C@@]5(C)CC[C@H](OC(C)=O)C(C)(C)C5CC[C@]43C)C1=C(C(C)C)C(=O)C2 (some centres not stated)			44 µM	34 µM	96 µM	165 uM l-1		246 uM l-1	149 uM l-1			
CCOC(=O)[C@@]12CC[C@]3(C)C(CCC4[C@@]5(C)CC[C@H](O)C(C)(C)C5CC[C@]43C)C1=C(C(C)C)C(=O)C2=O (some centres not stated)					85 µM	140 uM l-1		165 uM l-1	176 uM l-1	210 uM l-1		239 uM l-1
CC(=O)OC[C@@]12CC[C@]3(C)C(CCC4[C@@]5(C)CC[C@H](O)C(C)(C)C5CC[C@]43C)C1=C(C(C)C)C(=O)C2 (some centres not stated)		93 µM		39 µM	59 µM		85 µM	163 uM l-1		250 uM l-1		
CC(=O)O[C@H]1CC[C@@]2(C)C(CC[C@]3(C)C2CCC2C4=C(C(C)C)C(=O)C[C@]4(C(=O)O)CC[C@]23C)C1(C)C (some centres not stated)						128 uM l-1		117 uM l-1	149 uM l-1	> 250 uM l-1	> 250 uM l-1	> 250 uM l-1
C=C(C)[C@@H]1CC[C@]2(CO)CC[C@]3(C)[C@H](CC[C@@H]4[C@@]5(C)CC[C@H](O)C(C)(C)[C@@H]5CC[C@]43C)[C@@H]12 [BETULIN]						> 250 uM l-1		> 250 uM l-1	> 250 uM l-1	> 250 uM l-1	> 250 uM l-1	> 250 uM l-1
